Compound activity: PubChem BioAssay, several laboratories
MrgX1 antag – human MrgX1 receptor antagonism, primary screen | AID 588676 | MRGX1-HEK293 calcium flux, Fluo-4, BAM8-22 antagonism; stronger effect = lower value | actives 1.3% (n = 310,000) | B-score at 10 µM;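 active = calcium-response B-score plate-corrected more than 3 library SD below zero, starting fluorescence within 5 deviations, no agonist response on first addition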;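 also: peak minus trough fluorescence over baseline after final BAM8-22 challenge near maximal dose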
Target sequence (Q96LB2 whole entry, looked up): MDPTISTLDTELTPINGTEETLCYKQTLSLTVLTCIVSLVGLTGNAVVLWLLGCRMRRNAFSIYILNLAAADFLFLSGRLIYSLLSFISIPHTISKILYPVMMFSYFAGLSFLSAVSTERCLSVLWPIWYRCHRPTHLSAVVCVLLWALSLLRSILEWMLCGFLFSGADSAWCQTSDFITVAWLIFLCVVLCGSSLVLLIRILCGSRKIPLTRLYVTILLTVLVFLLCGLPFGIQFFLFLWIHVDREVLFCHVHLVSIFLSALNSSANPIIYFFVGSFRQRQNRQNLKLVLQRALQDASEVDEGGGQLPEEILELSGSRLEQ
RGS4 block – inhibitors of human RGS4; P49798; HEK293 M3R/RGS4 inducible, Fluo-4 calcium flux; stronger effect = higher value; triggered by carbachol at its EC20; B-score at 10 µM; actives 0.45% (n = 310,000);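 active = B-score, a plate-corrected calcium signal, over three deviations above library mean, with baseline fluorescence within five deviations of library mean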;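 also: RGS4 expression induced by doxycycline in cells with stable M3 receptor; B-score is computed from the integrated fluorescence ratio over baseline after carbachol; higher B-score means a larger calcium signal and so more RGS4 inhibition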
RGS4 pot – RGS4 potentiation or activation; HEK293 M3R/inducible RGS4, carbachol calcium flux Fluo4; stronger effect = lower value; B-score at 10 µM; actives 0.92% (n = 310,000);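 active = B-score of the integrated calcium signal more than 4 SD below the library mean, with starting fluorescence not abnormally high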;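 also: negative B-score means reduced calcium response which marks RGS4 activation or potentiation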
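System – HEK293 FlpIn-TREx cells, stable M3R, doxycycline-inducible RGS4 · Reagent – ECmax carbachol challenge · Times – compound preincubation 20 min at room temperature before agonist · Technique – Fluo4 fluorescence kinetic imaging of calcium · Measure – B score of integrated Fluo4 ratio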
MrgX1 ag – agonists of human MrgX1 receptor. MrgX1-HEK293 cells, Fluo-4 calcium fluorescence, agonist mode; stronger effect = higher value. B-score at 10 µM. actives 0.44% (n = 310,000);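 active = calcium response B-score plate-corrected fluorescence ratio at least 3 library SD, with starting fluorescence B-score inside 5 SD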
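Test system: HEK293 cells stably expressing human MrgX1 receptor; Input: fifteen thousand cells per well; Dosing: compound delivered in addition one of three; Schedule: overnight seeding, then 1 h dark dye loading; Technique: Fluo-4 NW calcium fluorescence; Measure: B-scored fluorescence response ratio; Controls: positive and negative controls per plate.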
PHOSPHO1 inh – inhibitors of human PHOSPHO1 phosphatase; AID 1565; inhibition, % at 13.3 µM; recombinant PHOSPHO1, absorbance phosphatase assay; Q8TCT1; actives 1.1% (n = 290,000); in the data active = inhibition above about 60%
MrgX1 PAM – allosterically activates human MrgX1 receptor signaling; Q96LB2; MrgX1-HEK293, Fluo-4 calcium flux, FDSS; stronger effect = higher value; B-score at 10 µM; actives 0.63% (n = 310,000); AID 588675;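 active = plate-corrected calcium response at least 3 library SD above typical, normal starting fluorescence, not activating the receptor alone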;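 also: compound read alongside a low EC10 to EC30 dose of BAM8-22 agonist; peak minus trough fluorescence over baseline measured at the second addition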
Starred values were filed as active, the others as inactive; i = inactive; nt = no result shown. Compounds with a hit are over-represented: about 4.5% of the library has one in this group of screens.

SMILES | MrgX1 antag | RGS4 block | RGS4 pot | MrgX1 ag | PHOSPHO1 inh | MrgX1 PAM
COc1ccc2c(c1)CCCN2S(=O)(=O)c1ccc(Cl)cc1 | i | i | i | i | nt | i
Cc1ccc(C)c(-n2c3nc(=O)[nH]c(=O)c-3cc3cc([N+](=O)[O-])ccc32)c1 | i | nt | nt | 34* | -24 | i
O=C(N/N=C/c1ccc(Cl)cc1)c1cc(-c2cccnc2)nc2ccccc12 | i | i | i | i | -13 | i
O=C(O)c1ccccc1N/N=C\c1ccnc2ccccc12 | i | i | i | 41* | -110 | i
O=C(/C=C/c1ccccc1)N1CCN(c2cccc(Cl)n2)CC1 | i | i | i | i | -8 | i
Cc1cc(/C=N/n2cnnc2)c(C)n1-c1ccc(OCc2ccc(Cl)cc2Cl)cc1 | i | i | -8.3* | i | -3 | i
COc1ccc(-c2cnc(OC(C)(C)C)nc2OC(C)(C)C)cc1OC | i | i | i | i | 2 | i
CCN(CC)C(=O)CSc1nnc(-c2ccccc2)n1-c1ccccc1 | i | i | i | i | 82* | i
COc1ccc2c(c1)C(=O)N(c1ccccc1)C(=O)C2 | i | i | i | i | 9 | i
COc1cccc(NC(=S)NNC(=O)c2ccccc2OC(F)F)c1 | i | i | i | i | -39 | i
COc1ccc(NC(=S)N2CCCC(c3nc4ccc(C)cc4[nH]3)C2)c(OC)c1 (stereo not drawn) | i | i | i | i | 10 | i
CCN(CC)CCN(C(=O)c1ccc2c(c1)CCCC2)c1nc2ccc(C)cc2s1 | i | i | i | i | 28 | i
CCCn1c(=O)c(C(=O)Nc2ncccc2O)c(O)c2ccccc21 | i | i | i | i | -18 | i
COC(=O)C1=C(C)N(Cc2ccco2)C(=O)/C1=C\c1ccc([N+](=O)[O-])cc1 | i | i | i | 28* | 34 | i
Cc1ccc(S(=O)(=O)N2CCN(C(=O)CC(C)n3cncn3)CC2)cc1C (stereo not drawn) | i | i | i | i | 6 | i
Cc1ccc(S(=O)(=O)NC(C(=O)Oc2ccc3c(C)c(Cl)c(=O)oc3c2)c2ccccc2)cc1 (stereo not drawn) | i | i | i | i | -24 | i
CC(=O)c1ccccc1C(=O)N1CCC(n2nccc2NC(=O)C2CC2)CC1 | i | i | i | i | 66* | i
CCCCc1cc(=O)oc2cc(C)cc(OCC(=O)NCc3ccncc3)c12 | i | i | i | i | 24 | 7.2*
O=C(Cc1ccc(S(=O)(=O)N2CCCC2)s1)Nc1nc2c(s1)CCCC2 | i | i | i | i | 61* | i
COc1ccccc1N(CC(=O)Nc1c(C)n(C)n(-c2ccccc2)c1=O)S(=O)(=O)c1ccc(C)cc1 | -5.5* | i | i | i | -34 | i
O=c1c2ccccc2ncn1-c1ccccc1[N+](=O)[O-] | i | i | i | i | nt | 13*
Cc1ccc(C(=O)CCC(=O)OCC(=O)N(CC(C)C)c2c(N)n(Cc3ccccc3)c(=O)[nH]c2=O)cc1 | i | i | i | i | nt | i
Clc1ccc(CNC2CCCC2)c(Cl)c1 | i | i | i | i | 26 | i
CCN(CC(=O)Nc1ccc2c(c1)OCCO2)S(=O)(=O)c1ccc(F)cc1 | i | i | i | i | 26 | i
CCOc1ccc(S(=O)(=O)Nc2ccc(C(=O)NCC(C)(C)N3CCOCC3)cc2)cc1 | -4.9* | i | i | i | nt | i
O=C(Nc1ccccc1F)Nc1ccc([N+](=O)[O-])cc1Cl | i | i | i | i | 54 | i
CC(=O)c1cn(CC(=O)Nc2ccccc2C(F)(F)F)c2ccccc12 | i | i | i | i | 19 | i
CS(=O)(=O)c1ccccc1C(=O)N1CCN(Cc2ccccc2)CC1 | i | i | i | i | 73* | i
